The test system of data set [1] is Staphylococcus aureus. The data set is described as follows: Antibacterial activity against Staphylococcus aureus ATCC 9144 after 48 hrs by microdilution method. To be noted: ATCC 9144, 48 h. Format: functional. In a few lines: (§1)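 Broth microdilution (CLSI M07-A9, modified) in Mueller-Hinton broth; inoculum about 2.5-3 × 10^4 cells/ml mixed 1:1 with serial compound dilutions. Stock solutions in up to 100% DMSO, final DMSO ≤1%. Incubated 35 °C for 48 h.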
A general note: Broth dilution looks for growth in wells or tubes with falling amounts of substance.

In data set [2] the test system is Corynebacterium glutamicum. Briefly: Antibacterial activity against Corynebacterium glutamicum ATCC 13032 after 48 hrs by microdilution method. Format: functional. To be noted: ATCC 13032, 48 h. In a few lines:
as §1

A further data set deals with Erythrocyte. Briefly: Hemolytic activity against human RBC measured after 1 hr. It counts as cell-based. In a few lines: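 Washed human RBCs from a healthy donor (heparinized) at 10% in PBS pH 7.4, mixed 9:1 with serial compound dilutions, 37 °C for 1 h. Baseline set by 0.5% DMSO in 50% PBS, 100% lysis by 0.05% Triton X-100. EC50 is the concentration giving 50% lysis.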

The nature of data set [3]: Selectivity index, ratio of EC50 for human RBC to MIC for methicillin resistant Staphylococcus epidermidis RP62A ATCC 35984/CCUG 31568. It counts as toxicity. To be noted: human red blood cells (RBC), read-out: Selectivity Index. In short, it runs like this: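 SI = hemolytic EC50 / MRSE MIC. Hemolysis: washed human RBCs (heparinized blood, healthy adult donor) at 10% in PBS pH 7.4, mixed 9:1 with serial compound dilutions, 37 °C for 1 h. 0.05% Triton X-100 set 100% lysis, 0.5% DMSO set baseline. MIC from MHB microdilution, 35 °C, […].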

The test system of data set [4] is Escherichia coli. Briefly: Antibacterial activity against Escherichia coli clinical isolates after 24 hrs by microdilution method. Format: functional. In a few lines:
(§2)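 Clinical isolate screen by broth microdilution with about 1-1.2 × 10^6 cells/ml and 24 h incubation. MIC is the lowest concentration with no growth. For isolate collections, MIC90 is the MIC inhibiting ≥90% of isolates. Multidrug resistance was defined as resistance to at least […] antimicrobial class.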

Data set [5] relates to Staphylococcus aureus. The data set is described as follows: Antibacterial activity against methicillin resistant Staphylococcus aureus N315 clinical isolate after 24 hrs by microdilution method. It counts as functional. To be noted: N315, 24 h. In short, it runs like this:
(§3)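 Broth microdilution in Mueller-Hinton broth (modified CLSI M07-A9), clinical isolates at about 1-1.2 × 10^6 cells/ml. Inoculum mixed 1:1 with serial compound dilutions; stocks made in up to 100% DMSO, final DMSO ≤1%. Incubated 24 h.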

Data set [6] concerns Enterococcus faecium. The data set is described as follows: Antibacterial activity against vancomycin resistant Enterococcus faecium 50,901,530 clinical isolate after 24 hrs by microdilution method. Format: functional. To be noted: Enterococcus faecium, 50,901,530, 24 h. In a few lines: as §3
For data set [7], the system named is Enterococcus faecium. Briefly: Antibacterial activity against vancomycin resistant Enterococcus faecium K36-18 clinical isolate after 24 hrs by microdilution method. Format: functional. To be noted: K36-18, 24 h. In short, it runs like this:
as §3

Data set [8] relates to Enterococcus faecium. Briefly: Antibacterial activity against vancomycin resistant Enterococcus faecium 50,758,899 clinical isolate after 24 hrs by microdilution method. Format: functional. To be noted: Enterococcus faecium, 50,758,899, 24 h. In a few lines:
as §3

Data set [9] concerns Escherichia coli. The data set is described as follows: Antibacterial activity against New Delhi metallo-beta-lactamase 1-producing Escherichia coli 50,739,822 clinical isolate after 24 hrs by microdilution method. To be noted: Escherichia coli, 50,739,822, 24 h. It counts as functional. In short, it runs like this:
as §2

Another data set deals with Pseudomonas aeruginosa. The data set is described as follows: Antibacterial activity against New Delhi metallo-beta-lactamase 1-producing Pseudomonas aeruginosa 50,692,172 clinical isolate after 24 hrs by microdilution method. Format: functional. To be noted: Pseudomonas aeruginosa, 50,692,172, 24 h. In a few lines:
as §2

The test system of data set [10] is Klebsiella pneumoniae. Briefly: Antibacterial activity against KPC2-producing Klebsiella pneumoniae K4725 clinical isolate after 24 hrs by microdilution method. It counts as functional. To be noted: K4725, 24 h. In short, it runs like this: as §2
Data set [11] has as its system Klebsiella pneumoniae. The data set is described as follows: Antibacterial activity against Verona integron-encoded metallo-beta-lactamase 1-producing Klebsiella pneumoniae 50,667,959 clinical isolate after 24 hrs by microdilution method. Format: functional. To be noted: Klebsiella pneumoniae, 50,667,959, 24 h. In a few lines:
as §2

Data set [12] has as its system Acinetobacter baumannii. The data set is described as follows: Antibacterial activity against oxacillinase 24-producing Acinetobacter baumannii K55-13 clinical isolate after 24 hrs by microdilution method. Format: functional. To be noted: K55-13, 24 h. In short, it runs like this:
as §3

Data set [13] has as its system Acinetobacter baumannii. The data set is described as follows: Antibacterial activity against colistin-resistant oxacillinase 23-producing Acinetobacter baumannii K63-58 clinical isolate after 24 hrs by microdilution method. Format: functional. To be noted: K63-58, 24 h. In short, it runs like this: as §3
The next data set relates to Bacillus subtilis. The data set is described as follows: Induction of membrane disruption in Bacillus subtilis 168 expressing luciferase at 4 ug/ml […] by luminescence assay. Format: functional, organism-based. To be noted: subsp. subtilis str. 168.

One may read the MIC as the smallest concentration in the dilution series that meets the test's criterion for growth inhibition. Lower therefore signals a more susceptible organism. By EC50 is commonly meant the concentration needed to bring the measured effect to its halfway point. High values mean lower potency in that assay, low ones higher potency in that assay.

Active and inactive are the calls of the source.

`CC(C)(C)c1cc(C(C)(C)C)cc(S(=O)(=O)Nc2cc3ccccc3cc2C(=O)NCCNC(=N)N)c1.Cl`: the MIC against Staphylococcus aureus [1] is 4 µg/mL; in [2] it was 2 µg/mL; in the data set on Escherichia coli [4] it was 8 µg/mL; with Staphylococcus aureus [5], 4 µg/mL; in the data set on Enterococcus faecium [6] it was 8 µg/mL; in the data set with Enterococcus faecium [7], 8 µg/mL. Moreover, the MIC with Enterococcus faecium [8] is 8 µg/mL; in the data set with Escherichia coli [9] it was greater than 32 µg/mL; in the data set with Pseudomonas aeruginosa, greater than 64 µg/mL; against Klebsiella pneumoniae [10], greater than 32 µg/mL; against Klebsiella pneumoniae [11] it was no less than 32 µg/mL; in the data set with Acinetobacter baumannii [12] it was 32 µg/mL. Also, in the data set on Acinetobacter baumannii [13], the MIC came out at 32 µg/mL. This compound also displayed an EC50 in the data set with Erythrocyte of 25 µg/mL. For the same compound, the selectivity ratio in data set [3] is 6.
As for `CN(c1ccc(C(=O)NCCCNC(=N)N)cc1)S(=O)(=O)c1cc(C(C)(C)C)cc(C(C)(C)C)c1.Cl`, the result with Bacillus subtilis was Active. In addition, the MIC was determined as 4 µg/mL in the data set with Staphylococcus aureus [1]; 2 µg/mL in [2]; 16 µg/mL against Escherichia coli [4]; 8 µg/mL against Staphylococcus aureus [5]; 16 µg/mL against Enterococcus faecium [6]; 16 µg/mL against Enterococcus faecium [7]. Further, the minimal inhibitory concentration (MIC) in the data set on Enterococcus faecium [8] was 8 µg/mL; in the data set with Escherichia coli [9], no less than 32 µg/mL; in the data set with Pseudomonas aeruginosa, 32 µg/mL; in the data set with Klebsiella pneumoniae [10] it was no less than 32 µg/mL; with Klebsiella pneumoniae [11] it was no less than 32 µg/mL; with Acinetobacter baumannii [12] it was no less than 32 µg/mL. For the same compound, the MIC in the data set with Acinetobacter baumannii [13] was no less than 32 µg/mL. For the same compound, the EC50 in the data set on Erythrocyte was 55 µg/mL. In addition, the selectivity ratio in data set [3] was found to be 14.

The values above are taken from ChEMBL document CHEMBL4152356, “Amphipathic sulfonamidobenzamides mimicking small antimicrobial marine natural products; investigation of antibacterial and anti-biofilm activity against antibiotic resistant clinical isolates” (Bioorg Med Chem, 2018).
